Measurements collected from several papers.
Compare with care: the assays were run in different laboratories.
Target: Inhibitor of nuclear factor kappa-B kinase subunit epsilon (IKBKE, Homo sapiens, UniProt Q14164)
Residues used in one study (Q14164 1-716): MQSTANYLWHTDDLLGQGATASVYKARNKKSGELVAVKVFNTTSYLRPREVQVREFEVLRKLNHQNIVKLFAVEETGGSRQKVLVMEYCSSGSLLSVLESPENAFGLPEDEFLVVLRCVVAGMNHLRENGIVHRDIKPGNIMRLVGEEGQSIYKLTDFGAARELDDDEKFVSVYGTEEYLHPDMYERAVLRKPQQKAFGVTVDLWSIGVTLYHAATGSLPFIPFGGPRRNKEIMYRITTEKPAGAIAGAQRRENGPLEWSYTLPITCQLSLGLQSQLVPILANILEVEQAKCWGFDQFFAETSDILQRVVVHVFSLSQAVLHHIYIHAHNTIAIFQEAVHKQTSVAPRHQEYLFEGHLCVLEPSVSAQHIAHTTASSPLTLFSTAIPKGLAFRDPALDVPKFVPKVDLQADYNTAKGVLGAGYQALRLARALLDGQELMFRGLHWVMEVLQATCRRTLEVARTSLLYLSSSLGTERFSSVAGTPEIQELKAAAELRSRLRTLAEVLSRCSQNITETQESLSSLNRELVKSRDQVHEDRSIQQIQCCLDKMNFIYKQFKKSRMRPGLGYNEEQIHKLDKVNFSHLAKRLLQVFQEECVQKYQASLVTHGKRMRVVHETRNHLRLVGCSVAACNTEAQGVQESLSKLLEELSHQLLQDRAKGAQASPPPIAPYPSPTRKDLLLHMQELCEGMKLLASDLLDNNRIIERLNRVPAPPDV

Cc1c[nH]c2nccc(Oc3c(F)cc(Nc4cc(Cl)nc(N)n4)cc3F)c12  remaining binding (cell-free assay, competition with immobilised ligand; 0.1 µM): 93%
Cc1nn(CC(F)(F)F)cc1Nc1nccc(NCc2ccc(S(N)(=O)=O)cc2)n1  remaining activity (enzyme activity, inhibitor, radiometric; 1 µM): 73%
Cc1ccc(C(=O)NCc2ccsc2)cc1C#Cc1cn(C(C)C)c2ncnc(N)c12  activity vs control (enzyme activity, inhibitor; 1 µM): 104%
Cc1nn(CC(F)(F)F)cc1Nc1nccc(NCCCNC(=O)C2CCC2)n1  remaining activity (enzyme activity, inhibitor, radiometric; 1 µM): 63%
COc1cc(Nc2c(C#N)cnc3cc(OCCCN4CCN(C)CC4)c(OC)cc23)c(Cl)cc1Cl  remaining signal (cell-free assay; 0.5 µM): 75.4%
CCC(=O)N[C@H]1CC[C@@H](C(=O)N(C)c2ccc(-c3nc4ccccc4o3)cc2)C1  remaining binding (cell-free assay, competition with immobilised ligand; 1 µM): 52%
Cc1nn(CC(F)(F)F)cc1Nc1nccc(NCCc2cnc[nH]2)n1  remaining activity (enzyme activity, inhibitor, radiometric; 1 µM): 83%
C[C@@H]1CN(c2cc(-c3nn(C)c4ccc(OC5(C)CC5)cc34)ncn2)C[C@H](C)O1  remaining binding (cell-free assay, competition with immobilised ligand; 1 µM): 65%
COc1cc(/C=C/C(=O)CC(=O)/C=C/c2ccc(O)c(OC)c2)ccc1O  activity vs control (enzyme activity, inhibitor; 1 µM): 72%
CCCS(=O)(=O)Nc1ccc(F)c(C(=O)c2c[nH]c3ncc(-c4ccc(Cl)cc4)cc23)c1F  inhibition (enzyme activity, inhibitor; 1 µM): < 10%
O=C(N[C@H]1CCCCC/C=C\C2C[C@@]2(C(=O)O)NC(=O)[C@@H]2C[C@@H](Oc3ccncc3)CN2C1=O)OC1CCCC1 (stereo partly shown)  remaining binding (binding, competition with immobilised ligand; 1 µM): 100%
N#CCCc1ccc2c(c1)-c1[nH]c3ccc([N+](=O)[O-])cc3c1CC(=O)N2  remaining signal (cell-free assay; 0.5 µM): 89.2%
Nc1c(C(=O)NCc2ccc(C(=O)NCCCC3CCCCC3)cc2)cnn1-c1ccccc1  remaining binding (cell-free assay, competition with immobilised ligand; 0.1 µM): 100%
COc1cc2ncnc(Nc3ccc(Oc4ccccc4)c(C)c3C)c2cc1OC  inhibition (enzyme activity, inhibitor; 1 µM): 1%
C[C@H](NC(=O)c1cnc2n1[C@](C)(Cc1ccc(C#N)cc1)C(=O)N2c1cc(Cl)c(F)c(Cl)c1)C(=O)NC1(c2ccccn2)CC1  remaining binding (cell-free assay, competition with immobilised ligand; 1 µM): 89%
NS(=O)(=O)c1ccc(CNc2nc(Nc3cccc(NC(=O)N4CCCC4)c3)ncc2C2CC2)cc1  remaining activity (enzyme activity, inhibitor, radiometric; 1 µM): 52%
Nc1nc(Nc2ccc(S(N)(=O)=O)cc2)nn1C(=O)c1c(F)cccc1F  remaining signal (cell-free assay; 0.5 µM): 95.9%
Cc1nn(CC(F)(F)F)cc1Nc1ncc(Br)c(NCCCNC(=O)C2CCC2)n1  remaining activity (enzyme activity, inhibitor, radiometric; 1 µM): 1%
Cc1cc(NC(=O)c2cccc3cc(-c4cccc5[nH]nc(N)c45)ccc23)ccc1F  activity vs control (enzyme activity, inhibitor; 0.1 µM): 111%
COc1cc2c(N3CCN(C(=O)Nc4ccc(OC(C)C)cc4)CC3)ncnc2cc1OCCCN1CCCCC1  remaining signal (cell-free assay; 0.5 µM): 96.2%
Cc1nn(CC(F)(F)F)cc1Nc1ncc(C2CC2)c(NCc2ccc(S(N)(=O)=O)cc2)n1  remaining activity (enzyme activity, inhibitor, radiometric; 1 µM): 43%
CC/C(=N\NC(=O)NCc1cccc(O)c1)c1ccc(O)c(C)c1O  inhibition (enzyme activity, inhibitor; 0.1 µM): -0.4%
